Screening data: PubChem, several laboratories
Scp-1 inhibitor – Scp-1 phosphatase inhibitors, primary screen, biochemical, colorimetric, uHTS; Carboxy-terminal domain RNA polymerase II polypeptide A small phosphatase 1 (Homo …; Recombinant Scp1, phosphopeptide, malachite green phosphate absorbance; inhibition, % at 20 µM; 340,000 compounds, 0.88% hits; AID 493091, 2011;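 active = inhibition above about 50% at 20 µM, limit read from the data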;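 note: plate controls were DMSO wells with enzyme for no effect and wells lacking enzyme for full effect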
Target sequence (Q9GZU7 76-261 limits assumed): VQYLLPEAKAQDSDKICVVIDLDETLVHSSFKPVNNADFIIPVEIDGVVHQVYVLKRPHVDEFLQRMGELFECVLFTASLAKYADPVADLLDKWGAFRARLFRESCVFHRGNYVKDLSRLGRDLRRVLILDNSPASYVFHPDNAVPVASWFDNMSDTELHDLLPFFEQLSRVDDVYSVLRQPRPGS
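Material: truncated SCP-1 phosphatase (76-261aa) / Buffer or medium: 50 mM Tris acetate pH 5.5, 0.005% Tween-20, 10 mM MgCl2 / Compound dosing: one concentration, 20 µM, with 1.0% DMSO / Incubation: 45 min room-temperature reaction, 5 min colour, 30 min stabiliser / Detection: colorimetric free-phosphate detection, absorbance 630 nm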
rCAG binder – binders of r(CAG) RNA repeats, primary screen, biochemical, fluorescence; 370,000 compounds, 1.3% hits; r(CAG) RNA repeat, TO-PRO-1 dye displacement fluorescence; AID 651821, 2012; inhibition, % at 3 µM;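 active = inhibition above the plate cutoff, the mean of all test compounds on that plate plus 3 SD, cut at about 35% in these data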;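 note: 0% = DMSO alone and 100% = 100 µM mitoxantrone as full dye displacement; higher means more dye released from RNA so lower well fluorescence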
STEP block – STEP phosphatase inhibitors, primary screen, biochemical, fluorescence intensity, uHTS; inhibition, % at 20 µM; 360,000 compounds, 0.25% hits; Tyrosine-protein phosphatase non-receptor type 5 (Homo sapiens), P54829; recombinant STEP, OMFP fluorogenic substrate; AID 588621, 2011;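 active = inhibition at 20 µM, scaled per plate between control wells, above about 37%, limit read from the data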;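 note: 0% = DMSO with enzyme and substrate and 100% = substrate only without enzyme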
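System: isolated STEP enzyme; schedule: 20 min enzyme reaction at room temperature, protected from light; medium: Bis-Tris buffer pH 6.0, 2.5 mM DTT, 0.005% Tween 20; signal: fluorescence, 480/540 nm; dosing: single compound dose of 20 µM, 1% DMSO final; also added: OMFP substrate, 25 µM final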
NadD inh – inhibitors of S. aureus NadD, primary screen, biochemical, colorimetric, uHTS | 360,000 compounds, 0.78% hits | Nicotinate-nucleotide adenylyltransferase NadD (Staphylococcus aureus N315) | inhibition, % at 20 µM | purified NadD enzyme, colorimetric absorbance read-out; in the data active = inhibition above about 26%
LMPTP block – LMPTP phosphatase inhibitors, primary screen, biochemical, fluorescence intensity, uHTS; 360,000 compounds, 0.22% hits; AID 651560, 2012; recombinant LMPTP-A, OMFP fluorogenic substrate; inhibition, % at 20 µM;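 active = compounds that cut the enzyme signal by at least half of the control window in the single-dose screen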;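 note: plate controls were DMSO wells with enzyme plus substrate for no effect and substrate without enzyme for full effect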
Target sequence (P24666 whole entry, looked up): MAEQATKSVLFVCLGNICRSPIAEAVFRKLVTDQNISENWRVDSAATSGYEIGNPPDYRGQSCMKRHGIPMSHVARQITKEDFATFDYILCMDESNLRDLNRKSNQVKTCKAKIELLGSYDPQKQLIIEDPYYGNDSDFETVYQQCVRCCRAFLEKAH
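Test system: LMPTP-A phosphatase enzyme. Amount: LMPTP-A at 0.625 nM final in the reaction. Reagent: OMFP substrate, 400 µM final. Times: 50 min at room temperature. Signal: endpoint fluorescence intensity from OMFP dephosphorylation. Read-out basis: % inhibition. Benchmarks: no-enzyme and uninhibited controls.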
The depositor's hits bear a star; / = no result given. Sampled rows, rich in hits. Any-hit rate of the full collection: about 2.6%.

SMILES	Scp-1 inhibitor	rCAG binder	STEP block	NadD inh	LMPTP block
COc1ccc(Sc2ccc(/C=C3\C(=O)NN(c4ccccc4)C3=O)o2)cc1	35.2	25.6	7.5	7.4	4.4
N#C/C(=C\c1cc([N+](=O)[O-])c(N2CCCCC2)cc1N1CCCCC1)c1nn(-c2ccccc2)c(N)c1C#N	-6.7	1.9	0.8	41.9*	4.5
C=CCn1c(O)c(N=NC(=S)Nc2ccccc2F)c2cc(S(=O)(=O)N3CCOCC3)ccc21	-12.7	27.3	5.7	38.3*	1.2
Fc1ccccc1N1CCN(C(c2cccs2)c2nnnn2CCc2ccccc2)CC1 (stereo not drawn)	-1.8	0.1	0.3	9.9	2.9
Cc1ccc(/C=C/C(=O)OCC(=O)c2ccc3c(c2)NC(=O)CO3)o1	-6.7	12.2	0.4	13.6	3.4
Cc1cc2nc(-c3cccc(Cl)c3)c(Cc3cccc(Cl)c3)n2c(C)c1Br	/	34.5*	/	21.7	3.9
O=C(Nc1ccc(Cl)cc1)Nc1nnc(-c2ccncc2)s1	3.3	15.5	9.8	18.9	60.4*
C=C1[C@@H](CCO)N(S(=O)C(C)(C)C)C[C@@H]1C (stereo partly drawn)	/	0.4	/	/	/
O=C(CCc1ccccc1)N[C@H]1/C(=N/O)CCC[C@]12C(=O)N(Cc1ccccc1)c1ccccc12	/	7.5	/	/	/
Cc1ccc(C(=O)N/N=C/c2cc(C)n(-c3ccc(Br)cc3)c2C)cc1[N+](=O)[O-]	7.1	14.2	1.8	35.1*	1.7
N=c1c2c(-c3ccccc3)c(-c3ccccc3)n(CCc3ccccc3)c2ncn1C1CCC(O)CC1 (stereo not drawn)	/	10.2	/	/	/
Cc1ccc(C(=O)N/N=C/c2ccc([N+](=O)[O-])s2)cc1	104.1*	3.8	23.5	0.2	47.5
COc1ccc(OC)c(-c2csc(NC(=O)COC(=O)C3CCC3)n2)c1	-13.6	4.0	-1.5	0.6	3.3
Cc1ccccc1N=Nc1ccc(O)c2ncccc12	-0.2	6.5	3.8	32.7*	-0.5
Cc1ccc(F)cc1NC(=O)CCc1c(C)[nH]c(=O)c(C#N)c1C	-0.8	-0.5	-2.0	1.6	0.6
CCCCCCCCN1[C@@H](CC(=O)OC)c2cc(F)ccc2S1(=O)=O	-14.6	-8.6	0.6	-1.2	51.7*
COc1ccc2c(c1)c(CC(=O)NCc1cc([N+](=O)[O-])ccc1O)c(C)n2C(=O)c1ccc(Cl)cc1	-9.5	7.3	-0.6	33.2*	2.3
O=C(O)c1c[nH]c2ccc(S(=O)(=O)N3CCN(c4ccc(F)cc4)CC3)cc2c1=O	17.1	9.2	75.8*	4.3	58.8*
Cc1cccc[n+]1C1C(c2ccccc2)C(C#N)=C(C(=C=[N-])C#N)NC1(O)C1CC1 (stereo not drawn)	-1.9	/	-7.5	33.9*	1.5
Cc1cccc(NC(=O)CNC(=O)[C@@H](Cc2ccccc2)NC(=O)[C@H]2O[C@@H](n3ccc(=O)[nH]c3=O)[C@H](O)[C@@H]2O)c1C	/	2.9	/	/	/
Nc1ccc(Oc2ccc3nc(-c4ccccc4)c(-c4ccc([N+](=O)[O-])cc4)nc3c2)cc1	15.3	6.1	0.6	32.0*	2.5
O=C1C(Cc2ccccc2)Nc2ncnc(N3CCc4ccccc4C3)c2N1Cc1ccc(Cl)cc1 (stereo not drawn)	11.9	/	1.1	63.0*	1.2
CCN(C)C(=O)CNc1nnnn1-c1ccccc1	/	0.1	/	/	/
COc1ccc(S[C@]2(C(=O)N3CCCC3)CC(=O)N(C(=O)CCc3ccccc3)[C@@H]2c2ccc(OC)cc2)cc1	/	9.3	/	/	/
CCn1c(=NC(=O)c2ccc(N3C(=O)CCC3=O)cc2)sc2c(OC)ccc(OC)c21	58.0*	15.0	3.5	11.2	3.6
SMILES	Scp-1 inhibitor	rCAG binder	STEP block	NadD inh	LMPTP block
COc1cc(/C=C2/C(=O)CNC2=O)ccc1O	-1.1	-28.1	-1.2	-1.9	-0.9
COCCN(CC(=O)Nc1cccc(C)c1C)C(=O)c1cc2c(s1)CCC2	61.1*	2.6	9.2	1.5	5.4
O=[N+]([O-])c1cccc(NCCCN2CCC(C(O)(c3ccccc3)c3ccccc3)CC2)c1	/	4.2	/	/	/
Cc1ccccc1-n1nc2c(c1NC(=O)/C=C\c1ccc3c(c1)OCO3)CSC2	-16.1	15.9	1.2	28.1	2.6
O=C(Nc1ccc2c(c1)OCO2)OC1CC2CC1[C@H]1CCCCN1[C@H]2Cc1ccccc1 (stereo partly drawn)	/	0.9	/	/	/
COc1ccc(CCNc2nc(-c3sc(N)nc3C)cs2)cc1OC	14.4	20.6	1.1	30.1*	3.1
CN(C)c1cccc(/C=C2\CC3(OC(=O)c4ccc(Cl)cc4)CCCN2C3)c1 (stereo not drawn)	/	7.9	/	/	/
Cc1ccc(C(=O)ONc2ccc(N=NC(=O)c3ccccc3O)cc2)cc1	110.4*	7.0	77.1*	3.4	78.4*
NC(=S)N=Nc1ccc(NN=C(N)N)cc1	-14.5	3.9	84.1*	19.3	41.0
C/C(C=NNC(=O)c1cc(-c2ccc(Cl)cc2)n[nH]1)=C\c1ccccc1	/	12.0	/	/	/
COc1ccc(CNC[C@@H](CCCCN(C)Cc2ccc(OC)cc2)N2C[C@H](c3ccccc3)N(CCc3ccc(Cl)c(Cl)c3)C(=O)C2=O)cc1	27.3	/	10.7	18.1	56.7*
O=C(Nc1ccc2oc(=O)ccc2c1)c1ccc(-c2cccc([N+](=O)[O-])c2)o1	31.9	9.3	28.3	20.1	54.0*
O=C(NCCN1C(=O)S/C(=C\c2ccc(Cl)c(Cl)c2)C1=O)C1COc2ccccc2O1 (stereo not drawn)	-10.9	2.2	-0.1	15.6	1.3
O=C(N/N=C/c1cccc([N+](=O)[O-])c1)c1cccc(Br)c1	-6.6	-3.1	-2.6	-2.8	0.2
Cc1cc(/C=C2\SC(=Nc3ccc(F)cc3)NC2=O)c(C)n1-c1ccc(S(N)(=O)=O)cc1	3.9	22.4	2.4	65.0*	2.0
CCOC(=O)C1=C(CSc2nc3c(cc2C#N)CN(C)CC3)OC(N)=C(C#N)C1c1ccc(F)cc1 (stereo not drawn)	-10.4	50.4*	-1.3	15.9	4.4
CC(=O)c1ccc(N=Nc2ccc(C)cc2)cc1	-10.7	0.2	-1.6	-8.2	0.5
Cc1ccc(Cn2c(=O)n(Cc3ccc(C(=O)NCC4COC4)cc3)c(=O)c3ccccc32)cc1	/	5.6	/	/	/
Nc1nc2c(ncn2[C@@H]2O[C@H](C(=O)N[C@H](Cc3ccccc3)C(=O)NC3CCCCC3)[C@@H](O)[C@H]2O)c(=O)[nH]1	/	3.4	/	/	/
N#CCC[C@@H]1CC[C@]2(CCCN(C(=O)c3ccc4ccccc4n3)C2)O1	/	-0.2	/	/	/
C[C@H](NC(=O)c1cc2c(cn1)[nH]c1ccccc12)C(=O)O	-12.5	4.7	90.3*	-0.4	2.3
COc1ccc(C2c3c(oc4ccccc4c3=O)C(=O)N2CCN2CCOCC2)cc1OC (stereo not drawn)	2.5	1.2	-3.9	-7.4	-1.8
O=C1c2ccccc2C(=O)c2c([N+](=O)[O-])ccc(O)c21	67.3*	4.0	31.9	9.3	8.2
Cc1nc2c(C(=O)NCCC3=CCCCC3)c[nH]n2c(=O)c1Cl	14.7	71.4*	-1.0	19.9	-1.5
